The target in one assay is rhMMP-12 (Homo sapiens, UniProt P39900). The experiment in a line: MMP affinity determination. It counts as biochemical. The gist of the method: (§1)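 Inhibition constants were derived from the kinetic effect of the test compound on MMP cleavage of the fluorogenic substrate Mca-Lys-Pro-Leu-Gly-Leu-Dpa-Ala-Arg-NH2. Conditions: 50 mM Tris/HCl pH 6.8, 10 mM CaCl2, 25 °C, with 0.2–0.5 nM enzyme. […] Fluorescence was monitored, and Ki was obtained by the Horovitz–Levitzki method.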
Sequence of rhMMP-12 (P39900 106-470): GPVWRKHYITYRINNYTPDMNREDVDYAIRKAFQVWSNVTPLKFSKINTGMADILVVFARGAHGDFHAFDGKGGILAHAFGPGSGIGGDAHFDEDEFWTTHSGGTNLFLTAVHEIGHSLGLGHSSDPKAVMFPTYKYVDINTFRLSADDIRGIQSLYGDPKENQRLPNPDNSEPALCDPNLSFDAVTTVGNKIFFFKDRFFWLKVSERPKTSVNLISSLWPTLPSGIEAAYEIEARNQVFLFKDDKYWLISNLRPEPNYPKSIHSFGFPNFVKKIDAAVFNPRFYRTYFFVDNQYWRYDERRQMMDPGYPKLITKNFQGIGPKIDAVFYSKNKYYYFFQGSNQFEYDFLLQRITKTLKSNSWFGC

In the next assay the target is T1, rhMMP-7 (Homo sapiens, UniProt P09237).
T1 sequence (P09237 95-267): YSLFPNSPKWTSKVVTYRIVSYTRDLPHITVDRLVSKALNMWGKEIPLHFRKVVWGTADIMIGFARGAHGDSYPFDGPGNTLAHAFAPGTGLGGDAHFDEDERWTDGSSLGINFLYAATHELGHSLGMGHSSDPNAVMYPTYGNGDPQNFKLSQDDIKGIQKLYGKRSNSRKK
The assay can be described thus: MMP affinity determination. It counts as biochemical. The note with it: relative to CGA. The gist of the method: as §1

The target in the next assay is MMP-12 (Mus musculus, UniProt P34960). The assay can be described thus: 99mTc-AGA-2 binding specificity. Particulars: co-incubation with 500-fold molar excess, P < 0.001. The gist of the method: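 Tissues came from Apoe−/− mice given angiotensin II (1,000 ng/kg/min) by subcutaneous minipump for 4 weeks. Tracer binding was compared in aneurysmal aorta and in normal-size infrarenal aorta, with or without MMP inhibitors.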
Sequence of MMP-12 (P34960 110-473): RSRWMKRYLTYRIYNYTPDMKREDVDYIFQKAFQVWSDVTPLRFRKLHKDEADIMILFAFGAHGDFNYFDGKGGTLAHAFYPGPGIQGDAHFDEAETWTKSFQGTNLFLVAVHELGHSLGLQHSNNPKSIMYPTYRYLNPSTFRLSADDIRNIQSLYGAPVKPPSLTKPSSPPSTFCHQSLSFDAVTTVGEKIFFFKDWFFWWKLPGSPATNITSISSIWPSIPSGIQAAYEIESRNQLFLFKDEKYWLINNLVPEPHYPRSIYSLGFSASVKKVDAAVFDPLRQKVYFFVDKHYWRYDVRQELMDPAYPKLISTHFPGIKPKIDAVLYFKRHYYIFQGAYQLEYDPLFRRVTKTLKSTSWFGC

Experimental findings from paper PMC8010999 (Journal of medicinal chemistry, 2020) are described below.

In the case of `CC(C)C[C@H](CC(=O)NO)C(=O)N[C@@H](Cc1ccccc1)C(=O)O` [AGA], the “drop in potency for MMP-12 on ring opening from cyclic CGA to acyclic AGA” value on rhMMP-12 (relative to CGA) was determined as 10 fold. Besides, the “drop in potency for MMP-7 on ring opening from cyclic CGA to acyclic AGA” value on rhMMP-7 is given as 10 fold. The “effect on 99mTc-AGA-2 binding to AAA tissue” value at MMP-12 is reported as “significantly reduced”.

As to `CC(C)C[C@H]1C(=O)N[C@H](C(=O)N[C@@H](CCC(=O)O)C(=O)O)Cc2ccc(cc2)OCCC[C@@H]1C(=O)NO` [CGA-1], the “selectivity for rhMMP-12 relative to rhMMP-7” value on rhMMP-12 (against rhMMP-7) is listed as “at least 12 folds”.

Consider `CC(C)C[C@H]1C(=O)N[C@H](C(=O)O)Cc2ccc(cc2)OCCC[C@@H]1C(=O)NO` [CGA], for which the “selectivity for rhMMP-12 relative to rhMMP-13” value on rhMMP-12 (against rhMMP-13) was determined as 28 folds.

With `CNC(=O)[C@H](Cc1c[nH]c2ccccc12)NC(=O)[C@@H](CC(=O)NO)CC(C)C` [GM6001, reference compound], the “effect on 99mTc-AGA-2 binding to AAA tissue” value at MMP-12 is “significantly reduced”.
